Experimental data published in ChEMBL document CHEMBL4823247, “Natural Isoflavones and Semisynthetic Derivatives as Pancreatic Lipase Inhibitors” (J Nat Prod, 2021).
Activity calls are given as the source filed them. The calls are words filed in the database; no cut-off is given here.

Species on record: Sus scrofa
Experiment: Binding affinity to pig pancreatic lipase type 2 assessed as binding constant at 37 degC measured after 1 min by Stern-Volmer plot analysis
Summary of the method: (§1)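 Intrinsic Trp fluorescence titration of PL, 1.1 μM in 0.1 M phosphate buffer with 0.1 M NaCl, pH 7.4, by successive 1 or 2 μL additions of compound. Run at 27, 32 and 37 °C, each in triplicate. Excitation 285 nm, slits 10 nm. Spectrum recorded 1 min after each addition. Intensity at the emission maximum was used for Stern–Volmer plots.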

Row | Ka | Compound
1 | 1.47 10^4L/mol | COc1ccc(-c2coc3c(Br)c(O)ccc3c2=O)cc1
2 | 0.27 10^4L/mol | COc1ccc(-c2coc3cc(O)ccc3c2=O)cc1 [FORMONONETIN]
3 | 0.44 10^4L/mol | O=c1c(-c2ccc(O)cc2)coc2cc(O)cc(O)c12 [GENISTEIN]

Target: not listed separately
Experiment: Competitive inhibition of pig pancreatic lipase type 2 using varying concentrations of p-nitrophenyl butyrate as substrate measured every 1 min for 30 mins by Lineweaver-Burk plot analysis
Parameters: species or system Sus scrofa
Summary of the method: (§2)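 A405 was read every 1 min for 30 min. Mode of inhibition was from Lineweaver–Burk plots of 1/v0 vs 1/[S]. Ki and K'i were obtained from replots of slope and y-intercept versus inhibitor concentration.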

Row | Ki | Compound
4 | 320 µM | COc1ccc(-c2coc3c(Br)c(O)ccc3c2=O)cc1
5 | 640 µM | COc1ccc(-c2coc3cc(O)ccc3c2=O)cc1 [FORMONONETIN]
6 | 80 µM | O=c1c(-c2ccc(O)cc2)coc2cc(O)cc(O)c12 [GENISTEIN]

Species on record: Sus scrofa
Experiment: Binding affinity to pig pancreatic lipase type 2 assessed as quenching rate constant at 32 degC measured after 1 min by Stern-Volmer plot analysis
Summary of the method: as §1

Row | Kq | Compound
7 | 2.1 10^13L/mol.s | COc1ccc(-c2coc3c(Br)c(O)ccc3c2=O)cc1
8 | 0.64 10^13L/mol.s | COc1ccc(-c2coc3cc(O)ccc3c2=O)cc1 [FORMONONETIN]
9 | 0.94 10^13L/mol.s | O=c1c(-c2ccc(O)cc2)coc2cc(O)cc(O)c12 [GENISTEIN]

Species on record: Sus scrofa
Experiment: Binding affinity to pig pancreatic lipase type 2 assessed as Stern-Volmer quenching constant at 32 degC measured after 1 min by Stern-Volmer plot analysis
Summary of the method: as §1

Row | KSV | Compound
10 | 3.34 10^4L/mol | COc1ccc(-c2coc3c(Br)c(O)ccc3c2=O)cc1
11 | 1.02 10^4L/mol | COc1ccc(-c2coc3cc(O)ccc3c2=O)cc1 [FORMONONETIN]
12 | 1.5 10^4L/mol | O=c1c(-c2ccc(O)cc2)coc2cc(O)cc(O)c12 [GENISTEIN]

Species on record: Sus scrofa
Experiment: Binding affinity to pig pancreatic lipase type 2 assessed as decrease in fluorescence intensity at 27 degC measured after 1 min by fluorescence spectral analysis
Summary of the method: as §1

Row | Activity | Compound
13 | Active | COc1ccc(-c2coc3c(Br)c(O)ccc3c2=O)cc1
14 | Active | COc1ccc(-c2coc3cc(O)ccc3c2=O)cc1 [FORMONONETIN]
15 | Active | O=c1c(-c2ccc(O)cc2)coc2cc(O)cc(O)c12 [GENISTEIN]

Species on record: Sus scrofa
Experiment: Binding affinity to pig pancreatic lipase type 2 assessed as binding constant at 27 degC measured after 1 min by Stern-Volmer plot analysis
Summary of the method: as §1

Row | Ka | Compound
16 | 12.4 10^4L/mol | COc1ccc(-c2coc3c(Br)c(O)ccc3c2=O)cc1
17 | 0.16 10^4L/mol | COc1ccc(-c2coc3cc(O)ccc3c2=O)cc1 [FORMONONETIN]
18 | 1.24 10^4L/mol | O=c1c(-c2ccc(O)cc2)coc2cc(O)cc(O)c12 [GENISTEIN]

Species on record: Sus scrofa
Experiment: Binding affinity to pig pancreatic lipase type 2 assessed as decrease in fluorescence intensity at 32 degC measured after 1 min by fluorescence spectral analysis
Summary of the method: as §1

Row | Activity | Compound
19 | Active | COc1ccc(-c2coc3c(Br)c(O)ccc3c2=O)cc1
20 | Active | COc1ccc(-c2coc3cc(O)ccc3c2=O)cc1 [FORMONONETIN]
21 | Active | O=c1c(-c2ccc(O)cc2)coc2cc(O)cc(O)c12 [GENISTEIN]

Species on record: Sus scrofa
Experiment: Binding affinity to pig pancreatic lipase type 2 assessed as binding constant at 32 degC measured after 1 min by Stern-Volmer plot analysis
Summary of the method: as §1

Row | Ka | Compound
22 | 8.47 10^4L/mol | COc1ccc(-c2coc3c(Br)c(O)ccc3c2=O)cc1
23 | 0.22 10^4L/mol | COc1ccc(-c2coc3cc(O)ccc3c2=O)cc1 [FORMONONETIN]
24 | 0.87 10^4L/mol | O=c1c(-c2ccc(O)cc2)coc2cc(O)cc(O)c12 [GENISTEIN]

Species on record: Sus scrofa
Experiment: Binding affinity to pig pancreatic lipase type 2 assessed as Stern-Volmer quenching constant at 27 degC measured after 1 min by Stern-Volmer plot analysis
Summary of the method: as §1

Row | KSV | Compound
25 | 4.69 10^4L/mol | COc1ccc(-c2coc3c(Br)c(O)ccc3c2=O)cc1
26 | 0.72 10^4L/mol | COc1ccc(-c2coc3cc(O)ccc3c2=O)cc1 [FORMONONETIN]
27 | 1.88 10^4L/mol | O=c1c(-c2ccc(O)cc2)coc2cc(O)cc(O)c12 [GENISTEIN]

Species on record: Sus scrofa
Experiment: Binding affinity to pig pancreatic lipase type 2 assessed as decrease in fluorescence intensity at 37 degC measured after 1 min by fluorescence spectral analysis
Summary of the method: as §1

Row | Activity | Compound
28 | Active | COc1ccc(-c2coc3c(Br)c(O)ccc3c2=O)cc1
29 | Active | COc1ccc(-c2coc3cc(O)ccc3c2=O)cc1 [FORMONONETIN]
30 | Active | O=c1c(-c2ccc(O)cc2)coc2cc(O)cc(O)c12 [GENISTEIN]

Species on record: Sus scrofa
Experiment: Binding affinity to pig pancreatic lipase type 2 assessed as bathochromic shift of maximum fluorescence intensity at 32 degC measured after 1 min by fluorescence spectral analysis
Summary of the method: as §1

Row | Activity | Compound
31 | Active | COc1ccc(-c2coc3c(Br)c(O)ccc3c2=O)cc1
32 | Active | COc1ccc(-c2coc3cc(O)ccc3c2=O)cc1 [FORMONONETIN]
33 | Active | O=c1c(-c2ccc(O)cc2)coc2cc(O)cc(O)c12 [GENISTEIN]

Species on record: Sus scrofa
Experiment: Binding affinity to pig pancreatic lipase type 2 assessed as bathochromic shift of maximum fluorescence intensity at 37 degC measured after 1 min by fluorescence spectral analysis
Summary of the method: as §1

Row | Activity | Compound
34 | Active | COc1ccc(-c2coc3c(Br)c(O)ccc3c2=O)cc1
35 | Active | COc1ccc(-c2coc3cc(O)ccc3c2=O)cc1 [FORMONONETIN]
36 | Active | O=c1c(-c2ccc(O)cc2)coc2cc(O)cc(O)c12 [GENISTEIN]

Species on record: Sus scrofa
Experiment: Binding affinity to pig pancreatic lipase type 2 assessed as bathochromic shift of maximum fluorescence intensity at 27 degC measured after 1 min by fluorescence spectral analysis
Summary of the method: as §1

Row | Activity | Compound
37 | Active | COc1ccc(-c2coc3c(Br)c(O)ccc3c2=O)cc1
38 | Active | COc1ccc(-c2coc3cc(O)ccc3c2=O)cc1 [FORMONONETIN]
39 | Active | O=c1c(-c2ccc(O)cc2)coc2cc(O)cc(O)c12 [GENISTEIN]

Species on record: Sus scrofa
Experiment: Binding affinity to pig pancreatic lipase type 2 assessed as Stern-Volmer quenching constant at 37 degC measured after 1 min by Stern-Volmer plot analysis
Summary of the method: as §1

Row | KSV | Compound
40 | 2.29 10^4L/mol | COc1ccc(-c2coc3c(Br)c(O)ccc3c2=O)cc1
41 | 1.06 10^4L/mol | COc1ccc(-c2coc3cc(O)ccc3c2=O)cc1 [FORMONONETIN]
42 | 1.07 10^4L/mol | O=c1c(-c2ccc(O)cc2)coc2cc(O)cc(O)c12 [GENISTEIN]

Target: not listed separately
Experiment: Non-competitive inhibition of pig pancreatic lipase type 2 using varying concentrations of p-nitrophenyl butyrate as substrate measured every 1 min for 30 mins by Lineweaver-Burk plot analysis
Parameters: species or system Sus scrofa
Summary of the method: as §2

Row | Ki | Compound
43 | 1900 µM | COc1ccc(-c2coc3c(Br)c(O)ccc3c2=O)cc1
44 | 2900 µM | COc1ccc(-c2coc3cc(O)ccc3c2=O)cc1 [FORMONONETIN]

Target: not listed separately
Experiment: Inhibition of pig pancreatic lipase type 2 using p-nitrophenyl butyrate as substrate preincubated with enzyme for 10 mins followed by susbtrate addition and measured after 30 mins by spectrophotometric analysis
Parameters: species or system Sus scrofa
Summary of the method: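 PL (300 U/mL stock, in 50 mM phosphate buffer pH 7.2) was preincubated with compound aliquots (MeOH or MeOH:DMSO 95:5 stocks) for 10 min at 37 °C. p-Nitrophenyl butyrate (3.2 mM stock) was then added and incubated 30 min at 37 °C with shaking, read at 405 nm. Five concentrations per compound, in triplicate. % inhibition was taken from absorbance vs no-compound control, and IC50 by regression.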

Row | IC50 | Compound
45 | 87 µM | COc1ccc(-c2coc3c(Br)c(O)ccc3c2=O)cc1
46 | 120 µM | COc1ccc(-c2coc3cc(O)ccc3c2=O)cc1 [FORMONONETIN]
47 | 60 µM | O=c1c(-c2ccc(O)cc2)coc2cc(O)cc(O)c12 [GENISTEIN]

Species on record: Sus scrofa
Experiment: Binding affinity to pig pancreatic lipase type 2 assessed as quenching rate constant at 37 degC measured after 1 min by Stern-Volmer plot analysis
Summary of the method: as §1

Row | Kq | Compound
48 | 1.43 10^13L/mol.s | COc1ccc(-c2coc3c(Br)c(O)ccc3c2=O)cc1
49 | 0.66 10^13L/mol.s | COc1ccc(-c2coc3cc(O)ccc3c2=O)cc1 [FORMONONETIN]
50 | 0.67 10^13L/mol.s | O=c1c(-c2ccc(O)cc2)coc2cc(O)cc(O)c12 [GENISTEIN]

Species on record: Sus scrofa
Experiment: Binding affinity to pig pancreatic lipase type 2 assessed as quenching rate constant at 27 degC measured after 1 min by Stern-Volmer plot analysis
Summary of the method: as §1

Row | Kq | Compound
51 | 2.95 10^13L/mol.s | COc1ccc(-c2coc3c(Br)c(O)ccc3c2=O)cc1
52 | 0.45 10^13L/mol.s | COc1ccc(-c2coc3cc(O)ccc3c2=O)cc1 [FORMONONETIN]
53 | 1.18 10^13L/mol.s | O=c1c(-c2ccc(O)cc2)coc2cc(O)cc(O)c12 [GENISTEIN]
